Assay results from article PMC6543826 (Bioorganic chemistry, 2018).
Read-outs that look alike come from different tables or passages of the source.

Experiments:
M14 = test: cells; format: cell-based; details: M14, 10^−5 M, 48 h
SK-OV-3 = test: cells; format: cell-based; details: SK-OV-3, 10^−5 M, 48 h
HCC-2998 = test: cells; format: cell-based; details: HCC-2998, 10^−5 M, 48 h
MOLT-4 = test: cells; format: cell-based; details: MOLT-4, 10^−5 M, 48 h
SK-MEL-28 = test: cells; format: cell-based; details: SK-MEL-28, 10^−5 M, 48 h
K-562 = test: cells; format: cell-based; details: K-562, 10^−5 M, 48 h
PC-3 = test: cells; format: cell-based; details: PC-3, 10^−5 M, 48 h
ERK1 = ERK1 (Homo sapiens, UniProt P27361); test: in vitro radioactive kinase assay, Ets-1 phosphorylation by ERK1; format: biochemical
Summary of the method: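 Radiometric assay at 28–30 °C in 25 mM HEPES pH 7.5, 50 mM KCl, 0.1 mM EDTA/EGTA, 2 mM DTT, 11 mM MgCl2, 10 μg mL−1 BSA and 5% DMSO (final). 2 nM activated ERK1 was used with 10 μM His-Ets-1 (1–138). Reactions were started with [γ-32P]ATP (10 or 100 μM). IC50 came from fitting rate versus inhibitor concentration to a hyperbolic decay equation.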

OVCAR-5 = test: cells; format: cell-based; details: OVCAR-5, 10^−5 M, 48 h
IGROV1 = test: cells; format: cell-based; details: IGROV1, 10^−5 M, 48 h
UACC-62 = test: cells; format: cell-based; details: UACC-62, 10^−5 M, 48 h
SN12C = test: cells; format: cell-based; details: 10^−5 M, 48 h
HCT-116 = test: cells; format: cell-based; details: HCT-116, 10^−5 M, 48 h
NCI-H23 = test: cells; format: cell-based; details: NCI-H23, 10^−5 M, 48 h
RXF 393 = test: cells; format: cell-based; details: RXF 393, 10^−5 M, 48 h
HCT-15 = test: cells; format: cell-based; details: HCT-15, 10^−5 M, 48 h
MDA-MB-468 = test: cells; format: cell-based; details: MDA-MB-468, 10^−5 M, 48 h
MDA-MB-435 = test: cells; format: cell-based; details: MDA-MB-435, 10^−5 M, 48 h
CCRF-CEM = test: cells; format: cell-based; details: 10^−5 M, 48 h
HOP-62 = test: cells; format: cell-based; details: HOP-62, 10^−5 M, 48 h
NCI-H460 = test: cells; format: cell-based; details: NCI-H460, 10^−5 M, 48 h
U251 = test: cells; format: cell-based; details: U251, 10^−5 M, 48 h
JNK2 = JNK2 (Homo sapiens, UniProt P45984); test: in vitro kinase assay, GST-c-Jun; format: biochemical
SK-MEL-5 = test: cells; format: cell-based; details: SK-MEL-5, 10^−5 M, 48 h
SK-MEL-2 = test: cells; format: cell-based; details: SK-MEL-2, 10^−5 M, 48 h
OVCAR-4 = test: cells; format: cell-based; details: OVCAR-4, 10^−5 M, 48 h
SNB-75 = test: cells; format: cell-based; details: SNB-75, 10^−5 M, 48 h
p38MAPKα = p38MAPKα (Homo sapiens, UniProt Q16539); test: in vitro kinase assay, GST-ATF2; format: biochemical
BT-549 = test: cells; format: cell-based; details: BT-549, 10^−5 M, 48 h
[1] = test system: NCI-60 panel of tumor cell lines; details: for Average G%: average over tested NCI-60 cell lines, 10^−5 M (10 μM), 48 h
KM 12 = test: cells; format: cell-based; details: KM 12, 10^−5 M, 48 h
T-47D = test: cells; format: cell-based; details: T-47D, 10^−5 M, 48 h
HT29 = test: cells; format: cell-based; details: HT29, 10^−5 M, 48 h
MALME-3M = test: cells; format: cell-based; details: MALME-3M, 10^−5 M, 48 h
HL-60 (TB) = test: cells; format: cell-based; details: HL-60(TB), 10^−5 M, 48 h

Sequence of JNK2 (P45984 whole entry): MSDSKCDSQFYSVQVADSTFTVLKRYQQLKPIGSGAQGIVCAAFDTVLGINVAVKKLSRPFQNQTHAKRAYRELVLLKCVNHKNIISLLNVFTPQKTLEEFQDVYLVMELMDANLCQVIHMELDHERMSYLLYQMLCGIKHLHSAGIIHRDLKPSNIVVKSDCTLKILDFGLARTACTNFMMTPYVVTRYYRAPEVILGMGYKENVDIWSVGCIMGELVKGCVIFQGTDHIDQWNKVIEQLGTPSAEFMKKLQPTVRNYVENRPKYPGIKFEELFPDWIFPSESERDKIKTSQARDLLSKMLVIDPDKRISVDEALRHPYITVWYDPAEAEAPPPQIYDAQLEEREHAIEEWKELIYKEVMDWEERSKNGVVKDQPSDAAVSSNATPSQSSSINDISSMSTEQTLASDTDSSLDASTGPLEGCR
Sequence of ERK1 (P27361 whole entry, species assumed): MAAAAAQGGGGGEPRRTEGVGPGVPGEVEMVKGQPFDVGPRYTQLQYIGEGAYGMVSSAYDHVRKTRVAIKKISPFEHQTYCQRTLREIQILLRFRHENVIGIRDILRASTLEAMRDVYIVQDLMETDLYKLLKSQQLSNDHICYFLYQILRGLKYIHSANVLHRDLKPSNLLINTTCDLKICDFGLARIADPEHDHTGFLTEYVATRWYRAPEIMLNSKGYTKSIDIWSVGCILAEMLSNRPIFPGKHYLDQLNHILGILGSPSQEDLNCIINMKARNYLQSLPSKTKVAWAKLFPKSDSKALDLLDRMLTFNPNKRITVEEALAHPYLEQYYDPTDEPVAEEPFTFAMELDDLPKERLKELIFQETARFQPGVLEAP
Sequence of p38MAPKα (Q16539 whole entry): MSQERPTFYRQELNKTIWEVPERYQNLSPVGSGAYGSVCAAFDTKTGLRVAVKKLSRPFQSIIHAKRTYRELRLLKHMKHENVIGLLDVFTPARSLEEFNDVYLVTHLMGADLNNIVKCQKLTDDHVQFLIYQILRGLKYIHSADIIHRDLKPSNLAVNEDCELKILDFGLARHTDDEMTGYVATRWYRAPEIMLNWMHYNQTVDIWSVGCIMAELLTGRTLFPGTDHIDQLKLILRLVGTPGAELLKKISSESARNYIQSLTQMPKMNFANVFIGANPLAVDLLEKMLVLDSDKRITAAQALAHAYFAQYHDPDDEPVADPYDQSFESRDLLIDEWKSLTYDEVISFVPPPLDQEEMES

SMILES: Cn1c(=O)c2c(=O)c3c4c(oc3oc2c2ccccc21)C(=O)c1ccccc1C4=O [5a, 5-Methyl-5H-naphthalen[2″,3″:4′,5′]furo[3′,2′:4′,5,6]pyrano [3,2-c]quinoline-6,7,8,13-tetraone]
- Growth percent (G%) (M14): 98.25%
- Growth percent (G%) (SK-OV-3): 95.03%
- Growth percent (G%) (HCC-2998): 103.64%
- Growth percent (G%) (MOLT-4): 87.37%
- Growth percent (G%) (SK-MEL-28): 107.21%
- Growth percent (G%) (K-562): 89.61%
- Growth percent (G%) (PC-3): 79.23%
- IC50 (ERK1; read-out: ERK1 IC50, 100 μM ATP, 10 μM Ets-1): 95 ± 10.9 µM
- IC50 (ERK1; read-out: IC50 towards inhibiting ERK, ERK isoform not given): ≥ 100 µM
- Growth percent (G%) (OVCAR-5): 102.02%
- Growth percent (G%) (IGROV1): 65.92%
- Growth percent (G%) (UACC-62): 93.45%
- Growth percent (G%) (SN12C): 125.68%
- Growth percent (G%) (HCT-116): 99.77%
- Growth percent (G%) (NCI-H23): 86.15%
- Growth percent (G%) (RXF 393): 87.68%
- Growth percent (G%) (HCT-15): 94.13%
- Growth percent (G%) (MDA-MB-468): 64.82%
- Growth percent (G%) (MDA-MB-435): 105.3%
- Growth percent (G%) (CCRF-CEM): 92.93%
- Growth percent (G%) (HOP-62): 80.81%
- Growth percent (G%) (NCI-H460): 108.09%
- Growth percent (G%) (U251): 104.35%
- ability to inhibit JNK2 (in words) (JNK2): did not show any ability to inhibit
- IC50 (JNK2; read-out: JNK2 IC50, 2 μM GST-c-Jun (1–221)): > 200 µM
- Growth percent (G%) (SK-MEL-5): 97.56%
- Growth percent (G%) (SK-MEL-2): 86.85%
- Growth percent (G%) (OVCAR-4): 97.38%
- Growth percent (G%) (SNB-75): 101.36%
- ability to inhibit p38MAPKα (in words) (p38MAPKα): did not show any ability to inhibit
- IC50 (p38MAPKα; read-out: p38MAPKα IC50, 10 μM GST-ATF2): > 200 µM
- Growth percent (G%) (BT-549): 104.21%
- Average G% [1]: 95.45%
- Growth percent (G%) (KM 12): 95.63%
- Growth percent (G%) (T-47D): 83.56%
- Growth percent (G%) (HT29): 96.96%
- Growth percent (G%) (MALME-3M): 113.29%
- Growth percent (G%) (HL-60 (TB)): 104.29%

SMILES: O=C1C(Cl)=C(c2c(O)c3c(=O)n(-c4ccccc4)c4ccccc4c3oc2=O)C(=O)c2ccccc21 [compound 6, 3-(3-Chloro-1,4-dioxo-1,4-dihydronaphthalen-2-yl)-4-hydroxy-6-phenyl-2H-pyrano[3,2-c]quinoline-2,5(6H)-dione]
- Growth percent (G%) (M14): 44.74%
- Growth percent (G%) (SK-OV-3): 67.28%
- Growth percent (G%) (HCC-2998): 42.85%
- Growth percent (G%) (MOLT-4): 16.13%
- Growth percent (G%) (SK-MEL-28): 39.37%
- Growth percent (G%) (K-562): 26.84%
- Growth percent (G%) (PC-3): 49.16%
- IC50 (ERK1; ERK1 IC50, 100 μM ATP, 10 μM Ets-1): 0.19 ± 0.01 µM
- Growth percent (G%) (OVCAR-5): 88.70%
- Growth percent (G%) (IGROV1): 71.85%
- Growth percent (G%) (UACC-62): 13.17%
- Growth percent (G%) (SN12C): −14.11%
- Growth percent (G%) (HCT-116): 41.72%
- Growth percent (G%) (NCI-H23): 38.22%
- Growth percent (G%) (RXF 393): 69.20%
- Growth percent (G%) (HCT-15): 66.56%
- Growth percent (G%) (MDA-MB-468): −27.29%
- Growth percent (G%) (MDA-MB-435): 87.80%
- Growth percent (G%) (CCRF-CEM): 17.76%
- Growth percent (G%) (HOP-62): 36.07%
- Growth percent (G%) (NCI-H460): 33.57%
- Growth percent (G%) (U251): 21.15%
- IC50 (JNK2): 4.2 ± 0.9 µM
- ability to inhibit JNK2 (in words) (JNK2): little tendency to inhibit
- Growth percent (G%) (SK-MEL-5): 17.66%
- Growth percent (G%) (SK-MEL-2): 23.06%
- Growth percent (G%) (OVCAR-4): 18.80%
- Growth percent (G%) (SNB-75): 31.77%
- ability to inhibit p38MAPKα (in words) (p38MAPKα): little tendency to inhibit
- IC50 (p38MAPKα; p38MAPKα IC50, 10 μM GST-ATF2): 3.1 ± 0.5 µM
- Growth percent (G%) (BT-549): 12.26%
- NCI Cytotoxicity Screening Average G% ([1]; Table 4, 10 μM one-dose screen): 35%
- Average G% [1]: 35.49%
- Growth percent (G%) (KM 12): 18.86%
- Growth percent (G%) (T-47D): 4.47%
- Growth percent (G%) (HT29): 84.18%
- Growth percent (G%) (MALME-3M): 42.00%
- Growth percent (G%) (HL-60 (TB)): 7.05%
